# Assay results taken from ChEMBL document CHEMBL3414476, “Novel multitarget-directed ligands (MTDLs) with acetylcholinesterase (AChE) inhibitory and serotonergic subtype 4 receptor (5-HT4R) agonist activities as potential agents against Alzheimer's disease: the design of donecopride” (J Med Chem, 2015).
# Active and inactive are the calls of the source. The calls are words filed in the database; no cut-off is given here.
# Columns and labels:
# [1] = biological target: Cholinesterase (Equus caballus) (UniProt P81908); experiment: Inhibition of equine serum BuChE at 10 uM pre-incubated for 5 mins before butyrylthiocholine iodide substrate by Ellman' method
# Chain of Cholinesterase (Equus caballus) (P81908 whole entry): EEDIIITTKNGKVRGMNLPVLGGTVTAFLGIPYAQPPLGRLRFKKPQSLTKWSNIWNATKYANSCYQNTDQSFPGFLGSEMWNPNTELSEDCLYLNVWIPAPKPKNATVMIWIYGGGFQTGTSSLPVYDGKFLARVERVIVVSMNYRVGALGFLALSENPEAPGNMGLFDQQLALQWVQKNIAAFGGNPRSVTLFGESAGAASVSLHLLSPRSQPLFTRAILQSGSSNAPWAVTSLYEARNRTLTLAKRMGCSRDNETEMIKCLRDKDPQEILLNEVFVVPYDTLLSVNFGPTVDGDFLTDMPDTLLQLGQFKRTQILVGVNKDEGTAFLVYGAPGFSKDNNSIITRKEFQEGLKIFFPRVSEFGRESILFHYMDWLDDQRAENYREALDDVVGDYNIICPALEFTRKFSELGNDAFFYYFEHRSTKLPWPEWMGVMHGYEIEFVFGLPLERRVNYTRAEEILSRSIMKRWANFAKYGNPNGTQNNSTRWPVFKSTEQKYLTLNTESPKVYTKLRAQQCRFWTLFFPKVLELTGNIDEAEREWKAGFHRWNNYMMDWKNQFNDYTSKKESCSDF
# How it was run: (§1)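 Ellman assay in 96-well format: 0.3 mM DTNB in phosphate buffer pH 7.4, compound in DMSO, and enzyme (human erythrocyte AChE or equine serum BuChE, 0.05 U final) preincubated 5 min at 25 °C. Started with 10 mM acetyl- or butyrylthiocholine iodide; A412 followed every minute for 10 min, substrate-free blank.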
# Cholinesterase = Cholinesterase (Equus caballus, UniProt P81908); experiment: Inhibition of equine serum BuChE pre-incubated for 5 mins before butyrylthiocholine iodide substrate by Ellman' method; how it was run: as §1
# Chain of Cholinesterase (P81908 whole entry): as above
# Acetylcholinesterase [2] = biological target: T1, Acetylcholinesterase (Homo sapiens, UniProt P22303); experiment: Inhibition of human erythrocyte AChE pre-incubated for 5 mins before acetylthiocholine iodide substrate by Ellman' method
# T1 sequence (P22303 whole entry): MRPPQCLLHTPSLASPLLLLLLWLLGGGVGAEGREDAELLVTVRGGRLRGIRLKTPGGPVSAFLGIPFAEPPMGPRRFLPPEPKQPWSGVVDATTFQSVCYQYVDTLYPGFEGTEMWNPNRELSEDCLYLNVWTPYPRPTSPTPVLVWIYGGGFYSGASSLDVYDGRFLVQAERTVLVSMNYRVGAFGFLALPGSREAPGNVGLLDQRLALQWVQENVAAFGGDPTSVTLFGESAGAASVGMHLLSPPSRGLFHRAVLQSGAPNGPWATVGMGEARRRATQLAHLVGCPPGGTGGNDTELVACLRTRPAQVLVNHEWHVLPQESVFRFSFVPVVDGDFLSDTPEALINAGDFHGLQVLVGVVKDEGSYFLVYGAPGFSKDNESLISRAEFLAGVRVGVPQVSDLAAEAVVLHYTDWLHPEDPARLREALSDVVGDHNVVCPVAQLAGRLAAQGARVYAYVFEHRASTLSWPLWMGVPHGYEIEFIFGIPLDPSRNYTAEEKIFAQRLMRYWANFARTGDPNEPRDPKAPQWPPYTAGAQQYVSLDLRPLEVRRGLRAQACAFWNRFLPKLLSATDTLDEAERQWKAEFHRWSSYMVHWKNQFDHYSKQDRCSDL
# [3] = biological target: 5-hydroxytryptamine receptor 4 (Cavia porcellus, UniProt O70528); experiment: Displacement of [3H]GR113808 from 5-HT4R in guinea pig brain membranes incubated for 30 mins by radioligand binding assay; format: cell membranes, Membrane
# Chain of 5-hydroxytryptamine receptor 4 (O70528 whole entry): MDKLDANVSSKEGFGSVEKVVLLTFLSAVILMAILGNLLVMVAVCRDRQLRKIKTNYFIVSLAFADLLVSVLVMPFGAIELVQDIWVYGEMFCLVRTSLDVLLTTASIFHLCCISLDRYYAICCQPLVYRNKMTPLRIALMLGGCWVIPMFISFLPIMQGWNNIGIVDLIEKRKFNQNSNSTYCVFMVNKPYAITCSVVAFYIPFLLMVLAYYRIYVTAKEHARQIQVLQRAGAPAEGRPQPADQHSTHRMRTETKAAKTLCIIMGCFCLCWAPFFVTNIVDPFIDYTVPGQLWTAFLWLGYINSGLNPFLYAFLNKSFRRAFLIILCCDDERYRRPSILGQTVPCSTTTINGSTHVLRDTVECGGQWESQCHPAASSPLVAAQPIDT
# Acetylcholinesterase [4] = biological target: T1, Acetylcholinesterase; experiment: Inhibition of human erythrocyte AChE at 10 uM pre-incubated for 5 mins before acetylthiocholine iodide substrate by Ellman' method; how it was run: as §1
# Mus musculus [5] = experiment: Toxicity in NMRI mouse assessed as induction of hyperactivity at 2 mg/kg, ip; format: organism-based; parameters: dose 2 mg/kg, route intraperitoneal; conditions: in vivo
# How it was run: (§2)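 Behavioural and neurological changes scored by standardized observation at 30 min, 3 h and 24 h against controls.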
# Mus musculus [6] = experiment: Toxicity in NMRI mouse assessed as induction of exophtalmy at 2 mg/kg, ip; format: organism-based; parameters: dose 2 mg/kg, route intraperitoneal; conditions: in vivo; how it was run: as §2
# Mus musculus [7] = experiment: Toxicity in NMRI mouse assessed as induction of irritability at 2 mg/kg, ip; format: organism-based; parameters: dose 2 mg/kg, route intraperitoneal; conditions: in vivo; how it was run: as §2
# Mus musculus [8] = experiment: Toxicity in NMRI mouse assessed as induction of passivity at 100 mg/kg, ip; format: organism-based; parameters: dose 100 mg/kg, route intraperitoneal; conditions: in vivo
# How it was run: (§3)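 Mice in groups of four received graded IP doses of […]. Behavioural and neurological changes (hypo- or hyperactivity, ataxia, tremors, convulsion, etc.) were scored by standardized observation at 30 min, 3 h and 24 h against controls.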
# Mus musculus [9] = experiment: Antiamnesic activity in NMRI mouse assessed as reversal of scopolamine-induced spontaneous alteration deficit at 0.3 mg/kg, ip by Y maze test; format: functional, organism-based; parameters: dose 0.3 mg/kg
# How it was run: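 Male NMRI mice, 3 months old, 35−40 g. Scopolamine 0.5 mg/kg SC 30 min before the Y-maze test; test drug in 0.9% NaCl IP 30 min before. Spontaneous alternation = actual/possible alternations (total arm entries minus two) × 100. n = 10−12. Compared with 50% by univariate t test.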
# [10] = biological target: 5-hydroxytryptamine receptor 4 (Homo sapiens) (UniProt Q13639); experiment: Agonist activity at HA-tagged 5-HT4R (unknown origin) expressed in COS7 cells assessed as cAMP accumulation by HTRF assay; format: functional, cell-based; parameters: concentration or dose not given beside the values; conditions: COS-7
# Chain of 5-hydroxytryptamine receptor 4 (Homo sapiens) (Q13639 whole entry): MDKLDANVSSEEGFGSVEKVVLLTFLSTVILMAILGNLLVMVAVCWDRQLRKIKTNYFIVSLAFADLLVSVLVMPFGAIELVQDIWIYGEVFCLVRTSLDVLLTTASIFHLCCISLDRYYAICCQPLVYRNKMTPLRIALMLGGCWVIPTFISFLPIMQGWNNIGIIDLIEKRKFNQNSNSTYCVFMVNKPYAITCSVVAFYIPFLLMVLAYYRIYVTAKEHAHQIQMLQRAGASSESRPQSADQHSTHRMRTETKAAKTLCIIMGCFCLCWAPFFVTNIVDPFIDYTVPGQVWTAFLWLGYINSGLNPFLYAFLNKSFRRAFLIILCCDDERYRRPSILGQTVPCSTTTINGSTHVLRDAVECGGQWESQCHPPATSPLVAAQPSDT
# [11] = biological target: 5-hydroxytryptamine receptor 4 (Homo sapiens) (UniProt Q13639); experiment: Displacement of [3H]GR113808 from human 5-HT4R at 10 nM by radioligand binding assay
# How it was run: (§4)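 Recombinant human 5-HT4 membranes, 2.5 μg protein, incubated in duplicate with 0.2 nM [3H]GR113808 in 25 mM Tris pH 7.4 for 60 min at 25 °C, with or without drug at 10−6 or 10−8 M. Filtered on PEI-presoaked GF/C filters, washed with ice-cold buffer. Nonspecific binding with 30 μM serotonin. Read-out is % inhibition of binding.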
# Mus musculus [12] = experiment: Antidepressant-like activity in NMRI mouse assessed as reduction in immobility time at 0.3 mg/kg, ip administered 30 mins before test; format: functional, organism-based; parameters: dose 0.3 mg/kg
# How it was run: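 Male NMRI mice given drug in 0.9% NaCl IP 30 min before the test, not pretested. Each mouse swam 6 min in a 12 cm diameter cylinder, water 13 cm deep at 23−24 °C. Immobility was scored over the last 4 min. n = 10−12, SNK test versus NaCl.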
# [13] = biological target: 5-hydroxytryptamine receptor 4 (Homo sapiens) (UniProt Q13639); experiment: Activity at 5-HT4R (unknown origin) expressed in COS7 cells assessed as increase in sAPPalpha release relative to 5-HT; format: cell-based; conditions: COS-7
# Mus musculus [14] = experiment: Increase in sAPPalpha level in C57BL/6 mouse CSF at 1 mg/kg, ip measured after 90 mins by ELISA method; format: functional, organism-based; parameters: dose 1 mg/kg
# How it was run: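 Wild-type C57BL/6 mice, 2 months old, n = 7/group. Single IP injection of vehicle (0.9% NaCl, 0.2% DMSO) or drug. After 90 min, CSF was taken from the cisterna magna under anesthesia, frozen at −80 °C and heated at 60 °C for 5 min. sAPPα measured by mouse/rat ELISA read at 620/450 nm. Unpaired t test.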
# [15] = Toxicity in ip dosed NMRI mouse; format: organism-based; conditions: in vivo
# Mus musculus [16] = experiment: Toxicity in NMRI mouse assessed as induction of hypoactivity at 100 mg/kg, ip; format: organism-based; parameters: dose 100 mg/kg, route intraperitoneal; conditions: in vivo; how it was run: as §3
# Mus musculus [17] = experiment: Toxicity in NMRI mouse assessed as toxic symptoms at 1 to 10 mg/kg, ip; format: organism-based; parameters: dose 1-10 mg/kg, route intraperitoneal; conditions: in vivo; how it was run: as §3
# Mus musculus [18] = experiment: Toxicity in NMRI mouse assessed as effect on spontaneous locomotor activity at 10 mg/kg, ip dosed 30 mins before placing mouse in actimeter; format: organism-based; parameters: dose 10 mg/kg, route intraperitoneal; conditions: in vivo, 0.5 h
# How it was run: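 Adult male NMRI mice were dosed IP 30 min before being placed individually in an infrared actimeter. Beam interruptions were counted over 30 min. Mean ± SD, n = 9–10, SNK test versus NaCl.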
# [19] = biological target: 5-hydroxytryptamine receptor 4 (Homo sapiens) (UniProt Q13639); experiment: Displacement of [3H]GR113808 from human 5-HT4R at 1 uM by radioligand binding assay; how it was run: as §4
# Mus musculus [20] = experiment: Toxicity in NMRI mouse assessed as induction of ataxia at 10 mg/kg, ip; format: organism-based; parameters: dose 10 mg/kg, route intraperitoneal; conditions: in vivo; how it was run: as §3
# Mus musculus [21] = experiment: Toxicity in NMRI mouse assessed as induction of sleep at 10 mg/kg, ip; format: organism-based; parameters: dose 10 mg/kg, route intraperitoneal; conditions: in vivo; how it was run: as §3
# Mus musculus [22] = experiment: Toxicity in NMRI mouse assessed as induction of hypoactivity at 10 mg/kg, ip; format: organism-based; parameters: dose 10 mg/kg, route intraperitoneal; conditions: in vivo; how it was run: as §3
# Mus musculus [23] = experiment: Antiamnesic activity in NMRI mouse assessed as reversal of scopolamine-induced spontaneous alteration deficit at 0.1 mg/kg, ip co-administered with 0.3 mg/kg DPZ by Y maze test; format: functional, organism-based
# How it was run: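 Scopolamine 0.5 mg/kg given SC 30 min before the Y-maze test. The reference combination was 0.1 mg/kg IP (30 min before) plus DPZ 0.3 mg/kg SC (20 min before), in 0.9% NaCl vehicle. Percent spontaneous alternation = actual/(total arm entries − 2) × 100. Mean ± SD, n = 10–12, univariate t test versus 50%.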
# Mus musculus [24] = experiment: Antiamnesic activity in NMRI mouse assessed as reversal of scopolamine-induced spontaneous alteration deficit at 1 mg/kg, ip by Y maze test; format: functional, organism-based; parameters: dose 1 mg/kg
smiles,measurement,setting,value
COc1cc(N)c(Cl)cc1C(=O)CCC1CCN(CC2CCC2)CC1,inhibition,[1],47%
COc1cc(N)c(Cl)cc1C(=O)CCC1CCN(CC2CC2)CC1,IC50,Cholinesterase,6.6 µM
COc1cc(N)c(Cl)cc1C(=O)OCC1CCN(CC2CCCCC2)CC1,IC50,Cholinesterase,4.1 µM
COc1cc(N)c(Cl)cc1C(O)CCC1CCN(CC2CCCCC2)CC1 (stereo not given),IC50,Cholinesterase,3.64 µM
same,IC50,Acetylcholinesterase [2],1.03 µM
same,Ki,[3],0.122 µM
COc1cc(N)c(Cl)cc1C(=O)CCC1CCN(Cc2cccnc2)CC1,IC50,Cholinesterase,9.16 µM
same,IC50,Acetylcholinesterase [2],0.045 µM
same,Ki,[3],0.0204 µM
COc1cc(N)c(Cl)cc1C(=O)NCC1CCN(CC2CCCCC2)CC1,inhibition,Acetylcholinesterase [4],45%
same,Ki,[3],0.00225 µM
COc1cc(N)c(Cl)cc1/C(CCC1CCN(CC2CCCCC2)CC1)=N/O,Ki,[3],0.193 µM
CC(N)Cc1ccccc1 (stereo not given) [AMPHETAMINE],Activity,Mus musculus [5],Toxic
same,Activity,Mus musculus [6],Toxic
same,Activity,Mus musculus [7],Toxic
COc1cc(N)c(Cl)cc1C(=O)CCC1CCN(CC2CCCCC2)CC1,Activity,Mus musculus [8],Toxic
same,IC50,Cholinesterase,3.53 µM
same,Activity,Mus musculus [9],Active
same,Activity,[10],48.3%
same,inhibition,[11],73%
same,Activity,Mus musculus [12],Active
same,Emax,[13],22.5%
same,Activity,Mus musculus [14],Active
same,LD50,[15],75 mg/kg
same,Activity,Mus musculus [16],Toxic
same,Activity,Mus musculus [17],Non-toxic
same,Activity,Mus musculus [18],Non-toxic
same,inhibition,[19],100%
CN(C)CCCN1c2ccccc2Sc2ccc(Cl)cc21 [CHLORPROMAZINE],Activity,Mus musculus [20],Toxic
same,Activity,Mus musculus [21],Toxic
same,Activity,Mus musculus [22],Toxic
COc1cc(N)c(Cl)cc1C(=O)CCC1CCN(Cc2ccccc2)CC1,IC50,Cholinesterase,1.83 µM
same,Activity,[10],65%
same,inhibition,[11],41%
same,IC50,Acetylcholinesterase [2],0.0085 µM
same,Ki,[3],0.0143 µM
same,inhibition,[19],100%
CCCCN1CCC(CCC(=O)c2cc(Cl)c(N)cc2OC)CC1,IC50,Acetylcholinesterase [2],0.403 µM
same,Ki,[3],0.0093 µM
same,Activity,Mus musculus [23],Active
COc1cc(N)c(Cl)cc1C(=O)CCC1CCN(CC2CCCCCC2)CC1,IC50,Cholinesterase,4 µM
same,Activity,[10],58%
same,inhibition,[11],46%
same,inhibition,[19],99%
COc1cc(N)c(Cl)cc1C(=O)CCC1CCN(CC2CCCCC2C)CC1 (stereo not given),IC50,Cholinesterase,4.34 µM
COc1cc(N)c(Cl)cc1C(=O)CCC1CCN(CC2CCCC2)CC1,IC50,Cholinesterase,6.91 µM
same,Activity,[10],48%
same,inhibition,[11],58%
same,inhibition,[19],100%
COc1cc(N)c(Cl)cc1C(=O)CCC1CCN(Cc2ccncc2)CC1,inhibition,[1],46%
same,IC50,Acetylcholinesterase [2],0.121 µM
same,Ki,[3],0.0206 µM
COc1cc2c(cc1OC)C(=O)C(CC1CCN(Cc3ccccc3)CC1)C2 (stereo not given),Activity,Mus musculus [24],Active
CO/N=C(\CCC1CCN(CC2CCCCC2)CC1)c1cc(Cl)c(N)cc1OC,IC50,Cholinesterase,7.42 µM
same,inhibition,Acetylcholinesterase [4],33%
COc1cc(N)c(Cl)cc1C(=O)CCC1CCN(CC2CCNCC2)CC1,inhibition,[1],26%
same,Activity,[10],20%
same,inhibition,[11],69%
same,inhibition,[19],100%
COc1cc(N)c(Cl)cc1C(=O)CCC1CCN(CCC2CCCCC2)CC1,IC50,Cholinesterase,6.34 µM
